Experimental data collected from several papers.
Lines come from different studies, so protocols differ.

SMILES	test	test system	conditions	endpoint	result
CC[C@H](C)CCCCC(=O)N[C@@H](CCN)C(=O)N[C@H](C(=O)N[C@@H](CCN)C(=O)N[C@H]1CCNC(=O)[C@H]([C@@H](C)O)NC(=O)[C@H](CCN)NC(=O)[C@H](CCN)NC(=O)[C@H](CC(C)C)NC(=O)[C@@H](CC(C)C)NC(=O)[C@H](CCN)NC1=O)[C@@H](C)O		male Sprague-Dawley rat, plasma	intravenous, 5 mg/kg	C0	15400 ng/mL
C#Cc1nc(C(=O)N2CCC(NC(=O)c3cnc(-c4ccccc4)s3)(c3nc4ccccc4n3C)CC2)cs1	metabolic stability	mouse, liver microsomes		half-life	~20 min
CC(=O)c1c(C)c2cnc(Nc3ccc(C4CCN(CCS(C)(=O)=O)CC4)cn3)nc2n(C2CCCC2)c1=O	metabolic stability	mouse, liver microsomes		half-life	72.2 min
CN1CCC[C@H]1c1cccnc1		rat, plasma	intravenous, 0.1 mg/kg	half-life	68 min
O=c1c2cc(Cl)c(CO)cc2[nH]c(=S)n1Cc1cncnc1	metabolic stability	mouse, liver microsomes	1 µM, pH 7.4	half-life	57.9 min
Cc1[nH]c(C)c(S(=O)(=O)Nc2ccc(S(F)(F)(F)(F)F)cc2)c1C(=O)N1CCC(F)(F)C1	metabolic stability	mouse, liver microsomes		half-life	20 min
Cl.Cn1c(=O)n(CCCCN2CCC3(CC2)OCc2ccccc23)c2ccccc21		male Sprague-Dawley rat, plasma	intravenous, 10 mg/kg	half-life	216 min
CC(C)CC(=O)OC[C@H]1O[C@@](C#N)(c2ccc3c(N)ncnn23)[C@H](O)[C@@H]1O	metabolic stability	mouse, hepatocytes	5 µM	half-life	< 4.36 min
Cc1[nH]c(C)c(S(=O)(=O)Nc2ccc(S(=O)(=O)F)c(Cl)c2)c1C(=O)N1CCC(F)(F)C1	metabolic stability	mouse, liver microsomes		half-life	32 min
Cc1ccc2cc(N3CCC4(O)C(=O)c5cc(C)c(C)cc5N=C34)ccc2n1 (stereo not shown)		rat, plasma	intravenous, 2 mg/kg	half-life	186 min
